In publication PMC8427789 (ACS Omega, 2021):

Legend:
[1] = biological target: yeast α-glucosidase (yeast AG) (Saccharomyces cerevisiae, UniProt P53051); test: biochemical
[2] = biological target: T1, PTP-1B (Homo sapiens, UniProt P18031); test: PTP-1B kinetic studies; assay type: biochemical
T1 sequence (P18031 1-435): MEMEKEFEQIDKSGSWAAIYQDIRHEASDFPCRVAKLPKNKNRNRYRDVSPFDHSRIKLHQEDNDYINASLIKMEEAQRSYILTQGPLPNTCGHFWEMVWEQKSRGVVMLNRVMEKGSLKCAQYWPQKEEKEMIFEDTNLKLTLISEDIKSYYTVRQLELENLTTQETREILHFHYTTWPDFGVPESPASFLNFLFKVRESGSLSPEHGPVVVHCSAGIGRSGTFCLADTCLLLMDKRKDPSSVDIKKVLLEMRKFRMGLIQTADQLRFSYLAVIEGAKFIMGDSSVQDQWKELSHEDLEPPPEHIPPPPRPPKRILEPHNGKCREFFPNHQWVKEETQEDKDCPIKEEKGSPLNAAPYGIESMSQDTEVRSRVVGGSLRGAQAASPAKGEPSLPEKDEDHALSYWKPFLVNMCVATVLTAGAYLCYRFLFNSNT
In short: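 Recombinant human PTP-1B in 100 mM tris buffer, pH 6.8. Test compound at 0.03, 0.07 and 0.1 mM, dissolved in DMSO or buffer, preincubated 5 min with enzyme (solution at 1.56 mg/mL). Then p-NPP added at 0.6–3 mM for 20 min at room temperature, absorbance read at 415 nm. Lineweaver–Burk double-reciprocal plots made; Vmax, Km and Ki from nonlinear regression fit.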

[3] = biological target: T2, recombinant human protein tyrosine phosphatase 1B (PTP-1B) (Homo sapiens, UniProt P18031); test: PTP-1B activity assay; assay type: biochemical
T2 sequence (P18031 1-435): T1 sequence (P18031 1-435)

Chain of yeast α-glucosidase (yeast AG) (P53051 2-589): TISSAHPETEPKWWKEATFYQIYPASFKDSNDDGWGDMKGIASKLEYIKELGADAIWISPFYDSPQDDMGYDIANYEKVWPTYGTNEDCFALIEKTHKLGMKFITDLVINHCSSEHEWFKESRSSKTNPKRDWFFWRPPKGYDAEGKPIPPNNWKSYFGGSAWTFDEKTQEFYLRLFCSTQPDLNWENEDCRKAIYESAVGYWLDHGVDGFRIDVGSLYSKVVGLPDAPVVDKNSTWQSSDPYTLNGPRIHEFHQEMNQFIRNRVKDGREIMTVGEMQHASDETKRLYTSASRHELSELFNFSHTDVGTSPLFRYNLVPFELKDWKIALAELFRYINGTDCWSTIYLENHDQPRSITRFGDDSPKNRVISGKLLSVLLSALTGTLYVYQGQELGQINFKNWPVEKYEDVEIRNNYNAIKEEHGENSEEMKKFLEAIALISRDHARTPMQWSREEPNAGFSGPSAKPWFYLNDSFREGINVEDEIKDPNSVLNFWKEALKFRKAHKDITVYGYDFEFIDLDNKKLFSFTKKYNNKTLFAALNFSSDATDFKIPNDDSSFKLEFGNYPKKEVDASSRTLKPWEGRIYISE

SMILES: C[C@H]1O[C@H](O[C@H]2[C@H](O)[C@@H](O)[C@@H](O[C@H]3[C@H](O)[C@@H](O)C(O)O[C@@H]3CO)O[C@@H]2CO)[C@H](O)[C@@H](O)[C@@H]1N[C@H]1C=C(CO)[C@@H](O)[C@H](O)[C@H]1O (some centres unmarked) [acarbose]
- IC50 [1]: 403 ± 10 µM

SMILES: COC(=O)c1c(O)ccc2oc3cc(CO)cc(O)c3c(=O)c12 [Compound 3, sydowinin B]
- Ki [2]: 27.5 µM
- type of inhibition of PTP-1B ([2]; Lineweaver–Burk plot): noncompetitive
- Vmax ([2]; PTP-1B, p-NPP): 1.308 mM/min
- IC50 [3]: 81 ± 4 µM
